Measurements: ChEMBL document CHEMBL3525963, “Tissue distribution and elimination of [14C]apixaban in rats” (Drug Metab Dispos, 2011)

Legend:
Format in all cases: ADME, organism-based
Parameters in all cases: dose 5 mg/kg, dosed compound name [14C]-apixaban, route oral
Conditions in all cases: in vivo
[1] = tested on: Spleen; assay: Biodistribution in male Sprague-Dawley rat spleen at 5 mg/kg, po administered as single dose measured after 0.5 hrs
Summary of the method: (§1)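 [14C]apixaban (1.0 mg/mL, 20 μCi/mL) in 0.5% Tween 80 in Labrafil, given by oral gavage at 100 μCi/kg to male rats (225-252 g) fasted overnight through 4 h post-dose. One rat per time point. Carcasses frozen in hexane/dry ice and cut into 40 µm sagittal sections. QWBA read on phosphor plates against [14C]glucose standards, reported as µg eq/g. LLOQ 0.037 µg eq/g.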

[2] = tested on: Rattus norvegicus; assay: Biodistribution in male Sprague-Dawley rat kidney cortex at 5 mg/kg, po administered as single dose measured after 8 hrs
[3] = tested on: Lung; assay: Biodistribution in male Sprague-Dawley rat lung at 5 mg/kg, po administered as single dose measured after 8 hrs; summary of the method: as §1
[4] = tested on: Rattus norvegicus; assay: Biodistribution in male Sprague-Dawley rat salivary gland at 5 mg/kg, po administered as single dose measured after 8 hrs
[5] = tested on: Heart; assay: Biodistribution in male Sprague-Dawley rat heart at 5 mg/kg, po administered as single dose measured after 24 hrs
Summary of the method: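 Fasted male SD rats (225-252 g) each received one oral gavage dose of [14C]apixaban, 5 mg/kg (100 μCi/kg), in 0.5% Tween 80/Labrafil vehicle. One rat was killed per time point, from 0.5 to 168 h. Frozen carcasses were cut into 40 µm sagittal whole-body sections and read by QWBA phosphor imaging against [14C]glucose calibrants. Results are in µg apixaban eq/g; BLQ <0.037 µg eq/g.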

[6] = tested on: Lung; assay: Biodistribution in female Sprague-Dawley rat lung at 5 mg/kg, po administered as single dose measured after 24 hrs
Summary of the method: (§2)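 Quantitative whole-body autoradiography was run after a single 5 mg/kg (100 μCi/kg) oral gavage to fasted female or pregnant SD rats, one rat per time point. Carcasses were frozen in hexane/dry ice, and 40 µm sagittal sections were dried at −20°C for at least 48 h. Sections were exposed to a phosphor plate alongside [14C]glucose standards (0.001–6.5 µCi/g). Results are µg eq/g, with LLOQ 0.037 µg eq/g.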

[7] = tested on: Brain; assay: Biodistribution in male Sprague-Dawley rat brain at 5 mg/kg, po administered as single dose measured after 72 hrs
[8] = tested on: Adrenal gland; assay: Biodistribution in male Sprague-Dawley rat adrenal gland at 5 mg/kg, po administered as single dose measured after 4 hrs
Summary of the method: (§3)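 [¹⁴C]Apixaban given by oral gavage at 5 mg/kg (100 μCi/kg) in 0.5% Tween 80 in Labrafil (1.0 mg/mL dosing solution) to rats fasted overnight through 4 h post-dose. One rat per time point; carcass frozen in hexane/dry ice. Quantitative whole-body autoradiography used 40 µm sagittal sections and a phosphor imaging plate calibrated with [¹⁴C]glucose standards (0.001–6.5 μCi/g). Read-out in µg eq apixaban/g; LLOQ 0.037 μg eq/g.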

[9] = tested on: Pancreas; assay: Biodistribution in male Sprague-Dawley rat pancreas at 5 mg/kg, po administered as single dose measured after 4 hrs; summary of the method: as §1
[10] = tested on: Rattus norvegicus; assay: Biodistribution in pregnant Sprague-Dawley rat kidney cortex at 5 mg/kg, po administered as single dose measured after 8 hrs
[11] = tested on: Liver; assay: Biodistribution in pregnant Sprague-Dawley rat liver at 5 mg/kg, po administered as single dose measured after 8 hrs
[12] = tested on: Rattus norvegicus; assay: Biodistribution in fetal blood of pregnant Sprague-Dawley rat at 5 mg/kg, po administered as single dose measured after 8 hrs
Summary of the method: (§4)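 Pregnant rats, 270-319 g and fasted overnight, received [14C]apixaban by oral gavage at 100 μCi/kg in 0.5% Tween 80/Labrafil. One dam per time point was euthanized and frozen in hexane/dry ice. Fetal tissue radioactivity was measured by QWBA on 40 µm sagittal sections calibrated with [14C]glucose standards. Values are in µg eq/g, with LLOQ 0.037 μg eq/g.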

[13] = tested on: Rattus norvegicus; assay: Biodistribution in fetal kidney of pregnant Sprague-Dawley rat at 5 mg/kg, po administered as single dose measured after 8 hrs
Summary of the method: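 Fasted pregnant SD rats (n=6, 270-319 g) each received one oral gavage dose of [14C]apixaban, 5 mg/kg (100 μCi/kg), in 0.5% Tween 80/Labrafil. One rat was killed at each of 0.5, 1, 4, 8, 24 and 48 h. Carcasses were frozen in hexane/dry ice, cut into 40 µm sagittal sections, exposed to phosphor plates and quantified against [14C]glucose standards as µg eq/g. LLOQ was 0.037 µg eq/g.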

[14] = tested on: Harderian gland; assay: Biodistribution in female Sprague-Dawley rat harderian gland at 5 mg/kg, po administered as single dose measured after 0.5 hrs; summary of the method: as §3
[15] = tested on: Thymus; assay: Biodistribution in pregnant Sprague-Dawley rat thymus at 5 mg/kg, po administered as single dose measured after 48 hrs
Summary of the method: (§5)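 Pregnant SD rats (270-319 g) were fasted overnight and given one oral gavage of 5 mg/kg (100 μCi/kg) in 0.5% Tween 80 in Labrafil. One rat was euthanized per time point (0.5, 1, 4, 8, 24, 48 h) and the carcass frozen. 40 µm sagittal sections were phosphor-imaged against [14C]glucose standards and results reported as µg eq/g; LLOQ 0.037 µg eq/g.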

[16] = tested on: Rattus norvegicus; assay: Biodistribution in pregnant Sprague-Dawley rat placenta at 5 mg/kg, po administered as single dose measured after 48 hrs; summary of the method: as §5
[17] = tested on: Rattus norvegicus; assay: Biodistribution in pregnant Sprague-Dawley rat kidney cortex at 5 mg/kg, po administered as single dose measured after 4 hrs
[18] = tested on: Pancreas; assay: Biodistribution in pregnant Sprague-Dawley rat pancreas at 5 mg/kg, po administered as single dose measured after 4 hrs
[19] = tested on: Brain; assay: Biodistribution in pregnant Sprague-Dawley rat brain at 5 mg/kg, po administered as single dose measured after 8 hrs
[20] = tested on: Plasma; assay: AUC (0 to t) in lactating Sprague-Dawley rat plasma at 5 mg/kg, po administered as single dose
Summary of the method: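 Fasted lactating SD rats received 5 mg/kg [14C]apixaban orally (formulation 5.0 mg/mL, 20 μCi/mL). Oxytocin was injected subcutaneously 15 min before collection, and 1 mL milk was taken under anesthesia by milking machine. Sampling was predose and at 0.5–24 h, 3 rats per time point. Plasma was obtained at 1300g for 10 min. Duplicate 50–100 µL aliquots were counted by LSC for 10 min. AUC was calculated in WinNonlin.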

[21] = tested on: Spleen; assay: Biodistribution in female Sprague-Dawley rat spleen at 5 mg/kg, po administered as single dose measured after 72 hrs; summary of the method: as §2
[22] = tested on: Rattus norvegicus; assay: Biodistribution in pregnant Sprague-Dawley rat placenta at 5 mg/kg, po administered as single dose measured after 0.5 hrs
[23] = tested on: Rattus norvegicus; assay: Biodistribution in fetal blood of pregnant Sprague-Dawley rat at 5 mg/kg, po administered as single dose measured after 0.5 hrs; summary of the method: as §4
[24] = tested on: Rattus norvegicus; assay: Biodistribution in pregnant Sprague-Dawley rat kidney cortex at 5 mg/kg, po administered as single dose measured after 1 hr
[25] = tested on: Rattus norvegicus; assay: Biodistribution in pregnant Sprague-Dawley rat placenta at 5 mg/kg, po administered as single dose measured after 1 hr
[26] = tested on: Harderian gland; assay: Biodistribution in pregnant Sprague-Dawley rat harderian gland at 5 mg/kg, po administered as single dose measured after 8 hrs

In the case of COc1ccc(-n2nc(C(N)=O)c3c2C(=O)N(c2ccc(N4CCCC[14C]4=O)cc2)CC3)cc1, the Radiolabel recovery [1] was 0.18 ugequiv/g, the Radiolabel recovery [2] was 0.88 ugequiv/g and the Radiolabel recovery [3] was 0.14 ugequiv/g. The Radiolabel recovery [4] was 0.13 ugequiv/g, the Radiolabel recovery [5] was “Not detected assumed BLQ” and the Radiolabel recovery [6] was “Not sampled as not visualised in autoradiograph”. It also gave a Radiolabel recovery [7] of under 0.037 ugequiv/g, a Radiolabel recovery [8] of 0.76 ugequiv/g and a Radiolabel recovery [9] of 0.55 ugequiv/g. For the same compound, the Radiolabel recovery [10] was 0.21 ugequiv/g, the Radiolabel recovery [11] was 0.65 ugequiv/g and the Radiolabel recovery [12] was 0.07 ugequiv/g. For the same compound, the Radiolabel recovery [13] was “Not sampled as not visualised in autoradiograph”, the Radiolabel recovery [14] was 0.4 ugequiv/g and the Radiolabel recovery [15] was “Not detected assumed BLQ”. The Radiolabel recovery [16] was “Not detected assumed BLQ”, the Radiolabel recovery [17] was 1.93 ugequiv/g and the Radiolabel recovery [18] was 0.99 ugequiv/g. The Radiolabel recovery [19] was under 0.037 ugequiv/g, the AUCt [20] was 3420 ngequiv.hr/g and the Radiolabel recovery [21] was “Not detected assumed BLQ”. For the same compound, the Radiolabel recovery [22] was 1.02 ugequiv/g, the Radiolabel recovery [23] was 0.27 ugequiv/g and the Radiolabel recovery [24] was 2.03 ugequiv/g. For the same compound, the Radiolabel recovery [25] was 0.74 ugequiv/g and the Radiolabel recovery [26] was 0.19 ugequiv/g.
